We go through 33 compounds from ChEMBL document CHEMBL3272064, “Mode of action and quantitative structure-activity correlations of tuberculostatic drugs of the isonicotinic acid hydrazide type” (J Med Chem, 1976).

The nature of data set [1]: Dissociation constant, pKa of the compound.
Data set [2] in a line: Retardation factor, Rm of the compound in acetone-water-silica gel layer. It counts as physicochemical. The note with it: buffer. In a few lines: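 Reversed-phase partition chromatography. The mobile phase was acetone–water; the stationary phase was a silica gel layer impregnated with a paraffin solution in n-hexane.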
Data set [3] has as its system Mycobacterium tuberculosis. Nature of the data set: Antibacterial activity against Mycobacterium tuberculosis H37Rv assessed as growth inhibition by two-fold serial dilution method. It counts as functional. The note with it: for MIC: Mycobacterium tuberculosis, H37Rv.
Data set [4] deals with Mycobacterium tuberculosis. Nature of the data set: Antibacterial activity against Mycobacterium tuberculosis assessed as growth inhibition. It counts as functional. In a few lines:
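Liquid-culture serial dilution against M. tuberculosis H37Rv, with √2 dilution steps. The test medium had 0.7% protein content. MIC (μM) was taken as the average of at least two determinations. Isoniazid served as the standard in every experiment. Activity was expressed as 1/MIC.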

Data set [5] is described as follows: Dissociation constant, pKa of the compound at 25 degC by spectrophotometric analysis. It counts as physicochemical. In a few lines: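 Determined spectrophotometrically at 25 °C (±1). For the approximate value of the nitro-substituted pyridine, the Hammett acidity function (H0) was used.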
The test system of data set [6] is Mycobacterium tuberculosis. Nature of the data set: Antibacterial activity against Mycobacterium tuberculosis using acidic culture media at pH 5.9 assessed as growth inhibition. It counts as functional.
The test system of data set [7] is Mycobacterium tuberculosis. Nature of the data set: Antibacterial activity against Mycobacterium tuberculosis assessed as growth inhibition at pH 7. It counts as functional.
Data set [8] deals with Mycobacterium tuberculosis. Nature of the data set: microbe, parasite or virus in culture.
The subject of data set [9] is Mycobacterium tuberculosis. Nature of the data set: Antibacterial activity against Mycobacterium tuberculosis assessed as growth inhibition in presence of 16 uM nicotinic acid hydrazide. It counts as functional.
Data set [10] is described as follows: 1-octanol-phosphate buffer partition coefficient, log P of the compound at pH 7.4. It counts as physicochemical.

Converted amounts (≈) assume the structure as drawn.

A word on the pKa: it is the negative logarithm of the acid dissociation constant. In data set [1], `C=Cc1ccccn1` returned a pKa of 4.98. For the compound `CCCc1cc(C(=O)NN)ccn1`, in data set [2], the Rm stood at 1.168. For the same compound, the “log(1/MIC)” value in data set [3] is reported as -1.742. On to `CCc1cc(C(=O)NN)ccn1`, for which, in data set [2], the Rm was found to be 0.862. Also, the “log(1/MIC)” value in data set [3] was -1.324. On to `CC(=O)Nc1ccccn1`, for which the pKa in data set [1] amounted to 4.09. On the same count and under the same terms, in the case of `COc1ccccn1` it was 3.06. In data set [2], `CC(=O)Nc1cc(C(=O)NN)ccn1` showed a Rm of 0.266. Moreover, in data set [3], the “log(1/MIC)” value is recorded as -3.332. In the case of `NNC(=O)c1ccnc(Br)c1`, the Rm in data set [2] is reported as 0.866. Also, in data set [3], the “log(1/MIC)” value is on record as -2.79 and the MIC was 616 µM (≈ 133 µg/mL). For `Nc1ccccn1` [2-AMINOPYRIDINE], the pKa in data set [1] was found to be 6.71. For `c1ccc(Cc2ccccn2)cc1`, in data set [1], the pKa came out at 5.13. Consider `C=Cc1cc(C(=O)NN)ccn1`, for which the Rm in data set [2] is recorded as 1.02. Further, in [3], the “log(1/MIC)” value was -1.544. Take `CC(C)Cc1cc(C(=O)NN)ccn1`: the Rm in [2] is recorded as 1.366. Besides, in data set [3], the “log(1/MIC)” value was -2.653 and the MIC turned out to be 450 µM (≈ 87 µg/mL). For `CC(=O)NCc1cc(C(=O)NN)ccn1`, the Rm in [2] is reported as 0.34. Also, the “log(1/MIC)” value in data set [3] is on record as -2.386. As to `CCN(CC)c1cc(C(=O)NN)ccn1`, in data set [2], the Rm is given as 1.383. The “log(1/MIC)” value in data set [3] is listed as -2.856. As for `NNC(=O)c1ccnc(-c2ccccc2)c1`, the Rm in data set [2] is 1.643. In data set [3], the “log(1/MIC)” value was -1.699. Regarding `NNC(=O)c1ccnc(F)c1`, the Rm in data set [2] came out at 0.42. Further, in data set [3], the “log(1/MIC)” value is on record as -2.415 and the MIC is 260 µM (≈ 40.3 µg/mL). `CCCc1ccccn1` yielded a pKa in data set [1] of 5.97. Consider `NNC(=O)c1ccnc(Cl)c1`, for which, in [2], the Rm turned out to be 0.63. The “log(1/MIC)” value in data set [3] was -2.593. `NNC(=O)c1ccnc(Cc2ccccc2)c1` came in with a Rm in data set [2] of 1.365. In [3], the “log(1/MIC)” value is listed as -1.585. Turning to `NNC(=O)c1cccnc1` [NICOTINIC ACID HYDRAZIDE], the MIC in [4] worked out at 1900 µM (≈ 261 µg/mL). With `CCOc1ccccn1`, in data set [5], the pKa turned out to be 3.47. `NNC(=O)c1ccnc(N)c1`: the Rm in data set [2] turned out to be 0.32. For the same compound, the “log(1/MIC)” value in data set [3] is reported as -1.161. For `NNC(=O)c1ccnc(I)c1` the same measures were 0.931 and -2.404.

In [1], `Fc1ccccn1` gave a pKa of 0.44. As for `O=C(O)c1ccncc1` [ISONICOTINIC ACID], the MIC in data set [6] was 128 µM (≈ 15.8 µg/mL); in data set [7], more than 4000 µM. The pKa in data set [1] was found to be 4.84.

As to `CC(=O)NCc1ccccn1`, the pKa in [5] is 4.23. For the compound `CCN(CC)c1ccccn1`, in data set [5], the pKa is 7.32. In turn, `NNC(=O)c1ccnc([N+](=O)[O-])c1` gave a Rm in [2] of 0.577. In addition, the “log(1/MIC)” value in data set [3] is reported as -2.569. The logD is the decadic logarithm of the distribution of all forms, ionised or not, between an organic phase and buffer at a given pH. Read a high logD as higher lipophilicity. On to `NNC(=O)c1ccncc1` [ISONIAZID], for which the MIC was 1 µM (≈ 0.137 µg/mL) in [4], 0.5 µM (≈ 0.0686 µg/mL) in data set [8], 1.1 µM (≈ 0.151 µg/mL) in [3] and 1900 µM in data set [9]. In addition, the Rm in data set [2] stood at 0.372. Further, the “log(1/MIC)” value in data set [3] is given as -0.041. The compound also returned a logD in [10] of -1.14. For `CCOc1cc(C(=O)NN)ccn1`, the Rm in [2] is 0.954. Also, the “log(1/MIC)” value in data set [3] was -2.655.

In turn, `Cc1cc(C(=O)NN)ccn1` displayed a Rm in [2] of 0.697. For the same compound, the “log(1/MIC)” value in data set [3] is on record as -0.716. Regarding `CCc1ccccn1`, the pKa in data set [1] worked out at 5.97.

For `Brc1ccccn1`, the pKa in data set [1] came out at 0.9.

`COc1cc(C(=O)NN)ccn1` returned a Rm in data set [2] of 0.783. Besides, the “log(1/MIC)” value in data set [3] is -2.185.
